Results: ChEMBL document CHEMBL1122643, “Alpha-adrenoreceptor reagents. 2. Effects of modification of the 1,4-benzodioxan ring system on alpha-adrenoreceptor activity” (J Med Chem, 1984)
Activity calls are given as the source filed them. No cut-off for these calls is given here.

Columns and labels:
[1] = biological target: T1, Alpha-2 adrenergic receptor (Mus musculus) (UniProt P30545+Q01338+Q01337); assay: Presynaptic alpha-2 adrenergic receptor from mouse vas deferens agonistic activity relative to clonidine = 1.; format: functional, tissue-based
Summary of the method: (§1)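 Isolated tissue agonist test, potency compared directly with the standard in the same experiment. Standard dose-response curves were run before and after the test compound's curve. Rat anococcygeus (male Sprague-Dawley, 200-250 g; Krebs, 30 °C, 95% O2/5% CO2) was compared with phenylephrine. Field-stimulated mouse vas deferens (0.1 Hz, Mg-free Krebs, 30 °C) was compared with clonidine.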

[2] = biological target: T2, Adrenergic receptor alpha-1 (Rattus norvegicus) (UniProt P15823+P23944+P43140); assay: Agonism at Alpha-1 adrenoceptor determined in rat anococcygeus preparation; Inactive.; format: functional; summary of the method: as §1
[3] = Ratio of agonist potencies against alpha2 and alpha-1 adrenoceptors; format: functional
[4] = biological target: T1, Alpha-2 adrenergic receptor (Mus musculus); assay: Ability to antagonize the inhibitory effect of clonidine on the mouse vas deferens is the presynaptic alpha-2 adrenergic receptor antagonist potency relative to idazoxan = 1.; format: functional, tissue-based
Summary of the method: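 Male adult mouse vasa deferentia (MFI >30 g), 0.5 g initial tension, Mg-free Krebs, 30 °C, 95% O2/5% CO2. Field stimulation at 0.1 Hz, 3-ms pulses, 100-140 V set to give ~100-mg twitch, recorded isometrically.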

[5] = biological target: T3, Alpha-2 adrenergic receptor (Mus musculus, UniProt P30545+Q01338+Q01337); assay: Alpha-2 adrenergic receptor […] in mouse vas deferens relative to clonidine; format: functional, tissue-based; summary of the method: as §1
T3 sequence (P30545 whole entry): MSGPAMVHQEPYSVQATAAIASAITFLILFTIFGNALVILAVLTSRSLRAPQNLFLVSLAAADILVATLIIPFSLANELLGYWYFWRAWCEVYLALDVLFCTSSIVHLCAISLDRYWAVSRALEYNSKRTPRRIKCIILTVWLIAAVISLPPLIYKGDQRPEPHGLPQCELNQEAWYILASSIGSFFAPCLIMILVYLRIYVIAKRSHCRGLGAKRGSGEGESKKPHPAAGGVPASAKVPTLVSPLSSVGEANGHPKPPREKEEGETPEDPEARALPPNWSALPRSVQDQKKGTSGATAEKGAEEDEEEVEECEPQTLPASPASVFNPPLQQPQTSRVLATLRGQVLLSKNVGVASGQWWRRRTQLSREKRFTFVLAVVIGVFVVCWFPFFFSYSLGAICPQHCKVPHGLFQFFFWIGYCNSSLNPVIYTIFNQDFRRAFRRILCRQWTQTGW
T3 sequence (Q01338 whole entry): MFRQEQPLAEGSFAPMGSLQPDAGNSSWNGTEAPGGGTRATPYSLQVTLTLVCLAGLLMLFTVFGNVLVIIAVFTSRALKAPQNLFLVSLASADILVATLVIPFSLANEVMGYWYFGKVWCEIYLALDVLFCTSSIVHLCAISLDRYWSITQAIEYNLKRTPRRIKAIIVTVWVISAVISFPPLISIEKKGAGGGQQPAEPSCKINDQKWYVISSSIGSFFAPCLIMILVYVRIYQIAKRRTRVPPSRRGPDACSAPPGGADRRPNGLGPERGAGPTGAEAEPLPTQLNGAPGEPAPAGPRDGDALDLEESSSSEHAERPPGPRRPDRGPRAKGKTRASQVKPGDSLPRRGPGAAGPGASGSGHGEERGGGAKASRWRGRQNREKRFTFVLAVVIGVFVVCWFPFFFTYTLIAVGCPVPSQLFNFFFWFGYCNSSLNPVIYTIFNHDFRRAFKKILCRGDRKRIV
T3 sequence (Q01337 whole entry): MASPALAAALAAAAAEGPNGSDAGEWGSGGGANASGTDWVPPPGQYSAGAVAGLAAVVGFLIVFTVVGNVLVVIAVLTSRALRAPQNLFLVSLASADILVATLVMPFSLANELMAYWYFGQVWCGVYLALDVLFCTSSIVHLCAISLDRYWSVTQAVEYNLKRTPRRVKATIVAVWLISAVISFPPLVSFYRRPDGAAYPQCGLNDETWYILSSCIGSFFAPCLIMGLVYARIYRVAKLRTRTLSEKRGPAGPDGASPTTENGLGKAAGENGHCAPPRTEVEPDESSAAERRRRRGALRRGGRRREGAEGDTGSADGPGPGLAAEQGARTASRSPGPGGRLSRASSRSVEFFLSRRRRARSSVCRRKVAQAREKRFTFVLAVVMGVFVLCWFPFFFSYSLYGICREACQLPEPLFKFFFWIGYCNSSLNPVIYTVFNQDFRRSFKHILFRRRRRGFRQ

[6] = Selectivity between pre- and post-synaptic sites of action.; format: functional
[7] = biological target: T4, Adrenergic receptor alpha-1 (Rattus norvegicus, UniProt P15823+P23944+P43140); assay: Alpha-1 adrenergic receptor […] in rat anococcygeus assay; format: functional; summary of the method: as §1
T4 sequence (P15823 whole entry): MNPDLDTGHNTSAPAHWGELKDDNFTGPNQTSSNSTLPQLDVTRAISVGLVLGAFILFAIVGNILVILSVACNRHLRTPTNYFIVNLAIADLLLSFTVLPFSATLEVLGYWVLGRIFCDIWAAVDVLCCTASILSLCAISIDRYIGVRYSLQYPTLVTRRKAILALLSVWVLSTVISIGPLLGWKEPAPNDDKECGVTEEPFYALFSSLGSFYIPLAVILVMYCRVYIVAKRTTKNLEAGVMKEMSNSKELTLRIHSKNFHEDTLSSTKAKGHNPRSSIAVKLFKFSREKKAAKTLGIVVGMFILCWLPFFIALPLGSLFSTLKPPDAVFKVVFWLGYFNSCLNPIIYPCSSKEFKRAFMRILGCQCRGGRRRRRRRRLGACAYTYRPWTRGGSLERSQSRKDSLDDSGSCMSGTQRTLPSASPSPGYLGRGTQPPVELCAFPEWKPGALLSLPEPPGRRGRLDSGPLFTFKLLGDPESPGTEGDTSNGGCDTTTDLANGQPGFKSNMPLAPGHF
T4 sequence (P23944 whole entry): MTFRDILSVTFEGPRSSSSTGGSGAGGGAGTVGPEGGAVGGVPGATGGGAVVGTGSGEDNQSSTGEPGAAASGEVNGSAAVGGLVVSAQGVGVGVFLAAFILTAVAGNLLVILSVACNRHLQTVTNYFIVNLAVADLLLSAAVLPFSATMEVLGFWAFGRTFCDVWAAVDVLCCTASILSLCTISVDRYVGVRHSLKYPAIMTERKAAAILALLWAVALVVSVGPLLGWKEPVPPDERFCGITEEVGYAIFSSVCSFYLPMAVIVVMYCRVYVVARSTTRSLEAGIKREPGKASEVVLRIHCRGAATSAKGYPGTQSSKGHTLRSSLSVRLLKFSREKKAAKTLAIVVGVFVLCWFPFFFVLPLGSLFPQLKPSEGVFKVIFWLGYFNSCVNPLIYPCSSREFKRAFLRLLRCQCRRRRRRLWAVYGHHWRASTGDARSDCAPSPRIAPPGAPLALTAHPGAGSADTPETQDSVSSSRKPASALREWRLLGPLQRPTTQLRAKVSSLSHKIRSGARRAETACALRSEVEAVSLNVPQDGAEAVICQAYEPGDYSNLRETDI
T4 sequence (P43140 whole entry): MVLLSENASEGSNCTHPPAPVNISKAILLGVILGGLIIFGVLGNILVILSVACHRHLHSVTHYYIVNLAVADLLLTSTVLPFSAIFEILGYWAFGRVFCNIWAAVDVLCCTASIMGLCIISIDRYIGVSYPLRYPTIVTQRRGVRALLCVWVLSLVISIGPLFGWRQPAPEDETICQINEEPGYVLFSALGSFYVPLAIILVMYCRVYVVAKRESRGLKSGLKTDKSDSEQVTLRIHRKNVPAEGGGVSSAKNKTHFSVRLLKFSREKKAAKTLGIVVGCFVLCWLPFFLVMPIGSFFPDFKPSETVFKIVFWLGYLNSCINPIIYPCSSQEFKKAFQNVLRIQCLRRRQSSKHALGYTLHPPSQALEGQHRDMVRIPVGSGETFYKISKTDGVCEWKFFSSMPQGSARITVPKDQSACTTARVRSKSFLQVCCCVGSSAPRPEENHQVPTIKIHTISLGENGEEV

[8] = biological target: T2, Adrenergic receptor alpha-1 (Rattus norvegicus); assay: In vitro inhibition of the contractile effect of phenylephrine on the isolated rat anococcygeus; potency relative to idazoxan.; format: functional
[9] = biological target: T2, Adrenergic receptor alpha-1 (Rattus norvegicus); assay: Post-synaptic alpha-1 adrenergic receptor (rat anococcygeus) agonistic activity relative to phenylephrine; Inactive; format: functional; summary of the method: as §1
[10] = biological target: T1, Alpha-2 adrenergic receptor (Mus musculus); assay: Presynaptic alpha-2 adrenergic receptor agonistic activity in mouse vas deferens relative to clonidine; format: functional, tissue-based; summary of the method: as §1
[11] = biological target: T3, Alpha-2 adrenergic receptor; assay: Alpha-2 adrenergic receptor […] in mouse vas deferens assay compared to clonidine; format: functional, tissue-based; summary of the method: as §1
[12] = biological target: T1, Alpha-2 adrenergic receptor (Mus musculus); assay: Inhibition of alpha-2 adrenergic receptor; format: functional
[13] = biological target: T1, Alpha-2 adrenergic receptor (Mus musculus); assay: Presynaptic alpha-2 adrenergic receptor agonist activity in isolated mouse vas deferens; format: functional, tissue-based
Summary of the method: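 Vasa deferentia from adult male MFI mice (>30 g) were held at 0.5 g initial tension in Mg-free Krebs solution at 30 °C, gassed with 95% O2/5% CO2. Tissues were field-stimulated at 0.1 Hz with 3-ms pulses, with voltage (100-140 V) set for about 100-mg twitches, recorded isometrically. Potency was expressed relative to the standard, run before and after each analogue curve in the same tissue.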

[14] = biological target: T2, Adrenergic receptor alpha-1 (Rattus norvegicus); assay: In vitro inhibition of the contractile effect of phenylephrine on the isolated rat anococcygeus; potency relative to idazoxan; Inactive.; format: functional
[15] = biological target: T2, Adrenergic receptor alpha-1 (Rattus norvegicus); assay: Post-synaptic alpha-1 adrenergic receptor (rat anococcygeus) agonistic activity relative to phenylephrine; format: functional; summary of the method: as §1

| IC40 [12] [nM] | pD2 [13] | Structure (SMILES) | Agonist potency [1] | Agonist potency [2] | Selectivity ratio [3] | Antagonist potency [4] | pA2 [5] | Ratio [6] | pA2 [7] | Antagonist potency [8] | Agonist potency [9] | Agonist potency [10] | pA2 [11] | Antagonist potency [14] | Agonist potency [15] |
| --- | --- | --- | --- | --- | --- | --- | --- | --- | --- | --- | --- | --- | --- | --- | --- |
|  |  | Cl.Clc1ccc2c(c1)CC(C1=NCCN1)O2 (centres undefined) | inactive | inactive | 5.6 | 0.53 | 7.8 | 1.5 | 7.05 | 0.35 |  |  |  |  |  |
|  |  | CC1(C2=NCCN2)Cc2ccccc2O1 (centres undefined) |  |  |  | 0.25 |  | 0.71 |  | 0.35 | inactive | 0.002 |  |  |  |
|  |  | Cl.c1ccc2c(c1)OCC(C1=NCCN1)O2 (centres undefined) [IDAZOXAN HYDROCHLORIDE] |  |  |  |  |  |  |  |  |  |  | 7.98 |  |  |
|  |  | COc1ccc2c(c1)CC(C1=NCCN1)O2 (centres undefined) | inactive |  |  | 0.12 |  | 5.2 |  | 0.023 | inactive |  |  |  |  |
| 3.68 | 8.8 | Clc1cccc(Cl)c1NC1=NCCN1 |  |  |  |  |  |  |  |  |  |  |  |  |  |
|  |  | CCCC1(C2=NCCN2)Cc2ccccc2O1.Cl (centres undefined) | inactive | inactive | 175 | 1.9 | 8.63 | 1.9 | 6.39 | 1 |  |  |  |  |  |
|  |  | CCCCCC1(C2=NCCN2)Cc2ccccc2O1.Cl (centres undefined) | inactive | inactive | 32 | 0.44 | 7.97 | 0.44 | 6.47 | 1 |  |  |  |  |  |
|  |  | Cc1cc(Cl)cc2c1OC(C1=NCCN1)C2 (centres undefined) | inactive |  |  | 0.5 |  |  |  |  |  |  |  | inactive | 1 |
|  |  | CCC1(C2=NCCN2)Cc2ccccc2O1.Cl (centres undefined) [EFAROXAN HYDROCHLORIDE] | inactive | inactive | 258 | 1.8 | 8.32 | 6 | 5.91 | 0.3 |  |  |  |  |  |
